Drawing on ChEMBL document CHEMBL4145545, “Synthesis and structure-activity relationships of asymmetric dimeric β-carboline derivatives as potential antitumor agents” (Eur J Med Chem, 2018), this text covers IC50 and Activity for 16 molecules.

Activity calls are given as the source filed them. The calls are words filed in the database; no cut-off is given here.

One assay concerns MCF7. Nature of the assay: Cytotoxicity against human MCF7 cells assessed as cell growth inhibition after 24 hrs by MTT assay. The assay is classed as functional, cell-based. Particulars: MCF7, 24 h. In a few lines:
(§1)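 Cell lines grown to log phase in RPMI-1640 with 10% FBS, penicillin and streptomycin. About 10^5 cells/mL were plated and pre-incubated 24 h at 37 °C in 5% CO2. Compounds were given in DMSO, final ≤2% (v/v). MTT read-out was OD at 490 nm. Triplicate wells per concentration, each assay run ≥3 times. IC50 is 50% OD reduction versus untreated cells, calculated by the Logit method. Cisplatin was the reference.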
(Tetrazolium assays rely on reduction of a dye to a coloured formazan, in cell work by metabolically active cells.)

Assay [1] relates to Lewis lung carcinoma cell line. Briefly: Cytotoxicity against mouse LLC cells assessed as cell growth inhibition after 24 hrs by MTT assay. The assay is classed as functional, cell-based. In short, it runs like this:
as §1

The subject of a further assay is HT-29. Nature of the assay: Cytotoxicity against human HT-29 cells assessed as cell growth inhibition after 24 hrs by MTT assay. The assay is classed as functional, cell-based. Particulars: HT-29, 24 h. In short, it runs like this: as §1
A further assay relates to 769-P. Nature of the assay: Cytotoxicity against human 769-P cells assessed as cell growth inhibition after 24 hrs by MTT assay. The assay is classed as functional, cell-based. In short, it runs like this:
as §1

In a further assay the test system is HepG2. Briefly: Cytotoxicity against human HepG2 cells assessed as cell growth inhibition after 24 hrs by MTT assay. The assay is classed as functional, cell-based. Particulars: HepG2, 24 h. In a few lines:
as §1

A short description of assay [2]: Cytotoxicity against human BGC cells assessed as cell growth inhibition after 24 hrs by MTT assay. The assay is classed as functional, cell-based. In a few lines: as §1
The next assay has as its system A-375. Nature of the assay: Cytotoxicity against human A375 cells assessed as cell growth inhibition after 24 hrs by MTT assay. The assay is classed as functional, cell-based. Particulars: A-375, 24 h. In short, it runs like this:
as §1

The next assay relates to ECa-109 cell line. Nature of the assay: Cytotoxicity against human ECA109 cells assessed as cell growth inhibition after 24 hrs by MTT assay. The assay is classed as functional, cell-based. Particulars: ECa-109, 24 h. In short, it runs like this: as §1
For a further assay, the system named is SK-OV-3. Briefly: Cytotoxicity against human SKOV3 cells assessed as cell growth inhibition after 24 hrs by MTT assay. The assay is classed as functional, cell-based. The following applies: SK-OV-3, 24 h. In short, it runs like this: as §1
In the next assay the test system is Chorioallantoic membrane. Nature of the assay: In vivo antiangiogenic activity in chicken embryo chorioallantoic membrane at 50 uM/disc after 48 hrs by microscopic method. The assay is classed as functional, organism-based. The following applies: Gallus gallus.

In the case of `CCn1c2cc(OCCCCn3c4ccccc4c4ccncc43)ccc2c2ccnc(C)c21`, the IC50 with MCF7 is 19.4 µM; in [1] it was 16.5 µM; in the assay with HT-29, 37 µM; in the assay on 769-P it was 27.4 µM; with HepG2, above 100 µM; in assay [2], 41.5 µM. Also, the half-maximal inhibitory concentration (IC50) in the assay on A-375 is 30.7 µM; in the assay on ECa-109 cell line, 37 µM; in the assay on SK-OV-3, 19.8 µM.
With `CCCCn1c2cc(OCCCCCn3c4ccccc4c4ccnc(C)c43)ccc2c2ccnc(C)c21`, the IC50 in the assay with MCF7 was above 100 µM; in assay [1] it was 12.4 µM; in the assay on HT-29, 10.1 µM; in the assay with 769-P, 11.6 µM; with HepG2, above 100 µM; in assay [2], above 100 µM. For the same molecule, the IC50 is 50.8 µM in the assay with A-375, above 100 µM in the assay on ECa-109 cell line and 14.3 µM in the assay with SK-OV-3.
Turning to `CCn1c2cc(OCCCCCCn3c4ccccc4c4ccncc43)ccc2c2ccnc(C)c21`, the IC50 with MCF7 was 19 µM; in assay [1], 21.8 µM; in the assay with HT-29 it was 60.3 µM; with 769-P it was above 100 µM; with HepG2 it was above 100 µM; in assay [2] it was 40.7 µM. In addition, the IC50 in the assay with A-375 was 34.7 µM; in the assay on ECa-109 cell line, 17.4 µM; with SK-OV-3, above 100 µM.
On to `COc1cc(-c2nccc3c4ccccc4n(CCCCOc4ccc5c6ccnc(C)c6n(CCCc6ccccc6)c5c4)c23)cc(OC)c1OC`, for which the IC50 worked out at 11.7 µM in the assay on MCF7; 8.7 µM in assay [1]; 3.9 µM with HT-29; 14.1 µM with 769-P; 24.9 µM in the assay on HepG2; 18.2 µM in [2]. Also, the half-inhibitory concentration (IC50) with A-375 turned out to be 7.1 µM; with ECa-109 cell line, 9.7 µM; in the assay with SK-OV-3, 10.3 µM.
For the molecule `Cc1nccc2c3ccc(OCCCCn4c5ccccc5c5ccnc(C(C)C)c54)cc3n(CCCc3ccccc3)c12`, the IC50 in the assay on MCF7 turned out to be 14.4 µM; in assay [1], 10.8 µM; with HT-29 it was 12.1 µM; in the assay with 769-P, 18.5 µM; in the assay on HepG2, 46.2 µM; in [2] it was 37.8 µM. For the same molecule, the IC50 in the assay with A-375 was found to be 23.8 µM; with ECa-109 cell line it was 16.2 µM; in the assay with SK-OV-3 it was 28.1 µM.
With `COc1ccc(-c2nccc3c4ccccc4n(CCCCOc4ccc5c6ccnc(C)c6n(CCCc6ccccc6)c5c4)c23)cc1OC`, the IC50 in the assay with MCF7 was 7.2 µM; in assay [1], 6.2 µM; with HT-29, 22.7 µM; in the assay with 769-P it was 8.2 µM; with HepG2, 2.4 µM; in assay [2], 9.7 µM. The figures for the IC50 with A-375, with ECa-109 cell line and in the assay on SK-OV-3 were 6.7 µM, 9.3 µM and 8.8 µM, respectively.
As for `CCn1c2cc(OCCCCCCn3c4ccccc4c4ccnc(C)c43)ccc2c2ccnc(C)c21`, the IC50 turned out to be 75.2 µM in the assay with MCF7; 51.1 µM in assay [1]; 36.2 µM in the assay on HT-29; 75.2 µM with 769-P; 74.6 µM with HepG2; 44.7 µM in assay [2]. For the same molecule, the IC50 turned out to be 74.6 µM in the assay on A-375, 61.4 µM in the assay on ECa-109 cell line and 11.2 µM in the assay on SK-OV-3.
In the case of `Cc1nccc2c3ccc(OCCCCCCn4c5ccccc5c5ccncc54)cc3n(CCCc3ccccc3)c12`, the IC50 was 8.5 µM in the assay with MCF7; 28.2 µM in assay [1]; 16.2 µM with HT-29; 13.1 µM in the assay on 769-P; 12.1 µM in the assay on HepG2; 11.2 µM in assay [2]. The IC50 amounted to 37.1 µM in the assay with A-375, 12.6 µM with ECa-109 cell line and 76.4 µM in the assay on SK-OV-3.
On to `Cc1nccc2c3ccc(OCCCCn4c5ccccc5c5ccnc(-c6ccccc6Cl)c54)cc3n(CCCc3ccccc3)c12`, for which the half-maximal inhibitory concentration (IC50) with MCF7 is 5.9 µM; in assay [1], 10.1 µM; in the assay on HT-29, 20.2 µM; in the assay with 769-P, 21.9 µM; in the assay on HepG2, 14.4 µM; in assay [2], 12.4 µM. Further, the IC50 was 3.9 µM in the assay on A-375, 18.4 µM with ECa-109 cell line and 22.9 µM with SK-OV-3.
As to `Cc1nccc2c3ccc(OCCCCn4c5ccccc5c5ccnc(-c6cccnc6)c54)cc3n(CCCc3ccccc3)c12`, the IC50 is 29.8 µM in the assay with MCF7; 9.4 µM in assay [1]; 11.2 µM with HT-29; 7.2 µM in the assay on 769-P; 10.7 µM in the assay on HepG2; 4.2 µM in assay [2]. Moreover, the IC50 was 18.9 µM in the assay on A-375, 12.9 µM in the assay on ECa-109 cell line and 22.9 µM in the assay on SK-OV-3.
Regarding `COc1ccc(/C=C\c2cc(OC)c(OC)c(OC)c2)cc1OP(=O)(O)O`, the outcome with Chorioallantoic membrane was Active.
For the molecule `CCCCn1c2cc(OCCCCCn3c4ccccc4c4ccncc43)ccc2c2ccnc(C)c21`, the IC50 was 16.7 µM in the assay with MCF7; above 100 µM in assay [1]; 32.6 µM in the assay on HT-29; 31.1 µM in the assay with 769-P; 65.1 µM with HepG2; above 100 µM in [2]. Besides, the IC50 in the assay on A-375 was above 100 µM; with ECa-109 cell line it was above 100 µM; in the assay on SK-OV-3, 65.1 µM.
On to `CCCCn1c2cc(OCCCCCCn3c4ccccc4c4ccncc43)ccc2c2ccnc(C)c21`, for which the IC50 in the assay on MCF7 is above 100 µM; in assay [1], 46.1 µM; in the assay with HT-29, above 100 µM; in the assay with 769-P it was above 100 µM; in the assay with HepG2, 51.7 µM; in [2], above 100 µM. For the same molecule, the 50% inhibitory concentration (IC50) is 78.3 µM with A-375, above 100 µM in the assay with ECa-109 cell line and above 100 µM in the assay on SK-OV-3.
`CCCCn1c2cc(OCCCCn3c4ccccc4c4ccncc43)ccc2c2ccnc(C)c21`: the IC50 with MCF7 was 28.8 µM; in assay [1], 38 µM; in the assay on HT-29 it was 21.8 µM; in the assay with 769-P, 22.9 µM; in the assay on HepG2, 29.5 µM; in assay [2], 41.5 µM. Also, the figures for the concentration for half-maximal inhibition (IC50) in the assay with A-375, in the assay on ECa-109 cell line and in the assay with SK-OV-3 were 72.4 µM, 21.8 µM and 17.3 µM, respectively.
As to `CCn1c2cc(OCCCCCn3c4ccccc4c4ccnc(C)c43)ccc2c2ccnc(C)c21`, the half-inhibitory concentration (IC50) is 56.3 µM in the assay on MCF7; above 100 µM in [1]; 14.9 µM with HT-29; 70.6 µM with 769-P; 112 µM in the assay with HepG2; 35.4 µM in assay [2]. For the same molecule, the values for the IC50 with A-375, in the assay on ECa-109 cell line and in the assay with SK-OV-3 were 31.5 µM, 46.6 µM and 30.8 µM, respectively.
`Cc1nccc2c3ccccc3n(CCCCCCOc3ccc4c5ccnc(C)c5n(CCCc5ccccc5)c4c3)c12`: the half-maximal inhibitory concentration (IC50) in the assay with MCF7 was determined as 11.7 µM; in assay [1], 14.1 µM; with HT-29 it was 28.1 µM; with 769-P it was 16.1 µM; in the assay with HepG2 it was 14.1 µM; in assay [2], 12.5 µM. For the same molecule, the IC50 amounted to 15.8 µM in the assay with A-375, 15.1 µM with ECa-109 cell line and 19.4 µM with SK-OV-3.

As usually defined, the IC50 is the concentration that gives 50% inhibition.
